Test results: ChEMBL document CHEMBL1122664, “Synthesis and evaluation of 19-aza- and 19-aminoandrostenedione analogues as potential aromatase inhibitors” (J Med Chem, 1984)
Where “and” joins values, the source holds several entries; their conditions need not be identical. Equal values may be shown once.

Assays:
[1] = target: T1, Aromatase (Homo sapiens, UniProt P11511); test: Inhibition of 1.25 uM [1-3H]-androst-4-ene-3,17-dione binding to Cytochrome P450 19A1
T1 sequence (P11511 whole entry): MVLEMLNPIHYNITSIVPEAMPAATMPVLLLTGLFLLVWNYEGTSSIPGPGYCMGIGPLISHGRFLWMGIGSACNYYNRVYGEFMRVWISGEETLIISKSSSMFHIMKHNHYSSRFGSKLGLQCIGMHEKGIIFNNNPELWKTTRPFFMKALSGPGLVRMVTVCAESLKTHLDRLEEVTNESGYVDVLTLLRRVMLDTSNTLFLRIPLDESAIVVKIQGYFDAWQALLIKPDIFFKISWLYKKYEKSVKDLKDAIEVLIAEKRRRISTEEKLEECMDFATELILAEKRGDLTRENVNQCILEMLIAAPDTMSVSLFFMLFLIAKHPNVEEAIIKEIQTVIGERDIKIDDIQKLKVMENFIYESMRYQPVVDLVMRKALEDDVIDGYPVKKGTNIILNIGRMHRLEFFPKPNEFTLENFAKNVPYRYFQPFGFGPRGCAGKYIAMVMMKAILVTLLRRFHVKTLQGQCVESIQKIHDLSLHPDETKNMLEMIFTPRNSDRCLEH
Summary of the method: (§1)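 Tritiated water release assay using lyophilized, twice-washed human term placental microsomes (0.1 mg protein) with [1-³H]androstenedione at 0.25 μM (5 × KM) and inhibitor at 0.25 or 1.25 μM. NADPH-generating system in 10 mM K phosphate with KCl, EDTA and DTT; 15 min at 25 °C. Stopped with CHCl₃; charcoal-treated aqueous ³H₂O counted. Triplicates; % inhibition versus concurrent controls.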

[2] = target: T1, Aromatase; test: Inhibition of 0.25 uM [1-3H]-androst-4-ene-3,17-dione binding to Cytochrome P450 19A1; summary of the method: as §1

SMILES	Inhibition [1]	Inhibition [2]
C[C@]12CCC(=O)C=C1C[C@@H](Sc1ccc(N)cc1)[C@@H]1[C@@H]2CC[C@]2(C)C(=O)CC[C@@H]12	83.1%	54.8%
COC(=O)N[C@]12CCC(=O)C=C1CC[C@H]1[C@@H]3CCC(=O)[C@@]3(C)CC[C@@H]12	< 2%	< 2%
C[C@]12CC[C@H]3[C@@H](CCC4=CC(=O)CC[C@@]43CNC(=O)C(F)(F)F)[C@@H]1CCC2=O	11.4%	2.5%
C[C@]12CC[C@H]3[C@@H](CCC4=CC(=O)CC[C@@]43/C=N\O)[C@@H]1CCC2=O	4.1%	8.6%
CC(=O)NC[C@]12CCC(=O)C=C1CC[C@@H]1[C@@H]2CC[C@]2(C)C(=O)CC[C@@H]12	13.2%	< 2%
C[C@]12CC[C@H]3[C@@H](CCC4=CC(=O)CC[C@@]43N)[C@@H]1CCC2=O	19.2% and 10.9%	9.4% and 6.9%
C[C@]12CC[C@H]3[C@@H](CCC4=CC(=O)CC[C@@]43N=C=O)[C@@H]1CCC2=O	< 2%	< 2%
C[C@]12CCC(=O)C(O)=C1CC[C@@H]1[C@@H]2CC[C@]2(C)C(=O)CC[C@@H]12 [FORMESTANE]	81.6%	50.1%
